# From paper PMC12166256 (Clinical Pharmacology and Therapeutics, 2025)
# Assay: MAD study: plasma and urine pharmacokinetics
# Format: in vivo, human
# Conditions: for CLR (renal clearance), mean ± SD / CLR, geometric mean: MAD steady state
# Outline: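 Healthy males got oral doses for 14 days: 100 mg once daily fasted, or 100, 200 or 300 mg twice daily fed. Plasma was drawn pre-dose and […] on Day 1, pre-dose and at 3 h on Days 4, 7 and 12, and up to 120 h after the final Day 14 morning dose. Urine was collected over 24 h at steady state. LC–MS/MS, LLOQ 2 ng/mL; non-compartmental analysis.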
smiles,measurement,setting,value
CN1C(=O)c2cccc(OC(F)F)c2[C@H]2C[C@@H]1c1nc3ccc(-c4cnc(C5(N)CCC5)nc4)cc3n12 [Balinatunfib],"C max, mean ± SD","MAD Day 14, 100 mg QD fasted",161 ± 49.2 ng/mL
same,"C trough, geometric mean","MAD Day 14, 100 mg QD fasted",(35.2) [31] ng/mL
same,"C trough, mean ± SD","MAD Day 14, 100 mg QD fasted",37.2 ± 11.5 ng/mL
same,"CLss/F, geometric mean","MAD Day 14, 100 mg QD fasted",(59.5) [37] L/h
same,"CLss/F, mean ± SD","MAD Day 14, 100 mg QD fasted",62.5 ± 23.4 L/h
same,"FLrel (relative fluctuation), geometric mean","MAD Day 14, 100 mg QD fasted",(168) [20] %
same,"R ac (accumulation ratio), mean ± SD","MAD Day 14, 100 mg QD fasted",2.52 ± 0.431
same,"R ac Cmax (accumulation ratio based on C max), mean ± SD","MAD Day 14, 100 mg QD fasted",1.87 ± 0.400
same,"R ac, geometric mean","MAD Day 14, 100 mg QD fasted",(2.50) [17]
same,"V z/F, geometric mean","MAD Day 14, 100 mg QD fasted","(2,530) [38] L"
same,"V z/F, mean ± SD","MAD Day 14, 100 mg QD fasted","2,700 ± 1,020 L"
same,"t 1/2z, geometric mean","MAD Day 14, 100 mg QD fasted",(29.5) [28] h
same,"t 1/2z, mean ± SD","MAD Day 14, 100 mg QD fasted",30.3 ± 8.43 h
same,"t max, median (min, max)","MAD Day 14, 100 mg QD fasted","3.00 (2.00, 4.00) h"
same,"AUC0-tau, geometric mean","MAD Day 14, 200 mg BID fed","(4,990) [37] ng·h/mL"
same,"AUC0-tau, mean ± SD","MAD Day 14, 200 mg BID fed","5,370 ± 2,010 ng·h/mL"
same,"C av, geometric mean","MAD Day 14, 200 mg BID fed",(416) [37] ng/mL
same,"C av, mean ± SD","MAD Day 14, 200 mg BID fed",448 ± 167 ng/mL
same,"C max, geometric mean","MAD Day 14, 200 mg BID fed",(511) [35] ng/mL
same,"C max, mean ± SD","MAD Day 14, 200 mg BID fed",547 ± 193 ng/mL
same,"C trough, geometric mean","MAD Day 14, 200 mg BID fed",(349) [43] ng/mL
same,"C trough, mean ± SD","MAD Day 14, 200 mg BID fed",383 ± 163 ng/mL
same,"CLss/F, geometric mean","MAD Day 14, 200 mg BID fed",(40.1) [47] L/h
same,"CLss/F, mean ± SD","MAD Day 14, 200 mg BID fed",43.7 ± 20.6 L/h
same,"FLrel (relative fluctuation), geometric mean","MAD Day 14, 200 mg BID fed",(44.7) [27] %
same,"R ac (accumulation ratio), mean ± SD","MAD Day 14, 200 mg BID fed",4.65 ± 0.654
same,"R ac Cmax (accumulation ratio based on C max), mean ± SD","MAD Day 14, 200 mg BID fed",3.91 ± 0.612
same,"R ac, geometric mean","MAD Day 14, 200 mg BID fed",(4.60) [14]
same,"V z/F, geometric mean","MAD Day 14, 200 mg BID fed","(1,380) [62] L"
same,"V z/F, mean ± SD","MAD Day 14, 200 mg BID fed","1,590 ± 983 L"
same,"t 1/2z, geometric mean","MAD Day 14, 200 mg BID fed",(23.9) [14] h
same,"t 1/2z, mean ± SD","MAD Day 14, 200 mg BID fed",24.1 ± 3.28 h
same,"t max, median (min, max)","MAD Day 14, 200 mg BID fed","3.00 (2.00, 8.00) h"
same,"AUC0-tau, geometric mean","MAD Day 14, 300 mg BID fed","(9,290) [27] ng·h/mL"
same,"AUC0-tau, mean ± SD","MAD Day 14, 300 mg BID fed","9,670 ± 2,650 ng·h/mL"
same,"C av, geometric mean","MAD Day 14, 300 mg BID fed",(774) [27] ng/mL
same,"C av, mean ± SD","MAD Day 14, 300 mg BID fed",806 ± 221 ng/mL
same,"C max, geometric mean","MAD Day 14, 300 mg BID fed",(947) [27] ng/mL
same,"C max, mean ± SD","MAD Day 14, 300 mg BID fed",982 ± 261 ng/mL
same,"C trough, geometric mean","MAD Day 14, 300 mg BID fed",(639) [32] ng/mL
same,"C trough, mean ± SD","MAD Day 14, 300 mg BID fed",676 ± 215 ng/mL
same,"CLss/F, geometric mean","MAD Day 14, 300 mg BID fed",(32.3) [37] L/h
same,"CLss/F, mean ± SD","MAD Day 14, 300 mg BID fed",33.9 ± 12.7 L/h
same,"FLrel (relative fluctuation), geometric mean","MAD Day 14, 300 mg BID fed",(46.1) [29] %
same,"R ac (accumulation ratio), mean ± SD","MAD Day 14, 300 mg BID fed",4.40 ± 1.22
same,"R ac Cmax (accumulation ratio based on C max), mean ± SD","MAD Day 14, 300 mg BID fed",3.62 ± 0.861
same,"R ac, geometric mean","MAD Day 14, 300 mg BID fed",(4.25) [28]
same,"V z/F, geometric mean","MAD Day 14, 300 mg BID fed",(991) [29] L
same,"V z/F, mean ± SD","MAD Day 14, 300 mg BID fed","1,030 ± 299 L"
same,"t 1/2z, geometric mean","MAD Day 14, 300 mg BID fed",(21.3) [23] h
same,"t 1/2z, mean ± SD","MAD Day 14, 300 mg BID fed",21.7 ± 4.92 h
same,"t max, median (min, max)","MAD Day 14, 300 mg BID fed","3.00 (2.00, 6.00) h"
same,"CLR (renal clearance), mean ± SD",100 mg BID fed,5.16 ± 2.10 L/h
same,"CLR, geometric mean",100 mg BID fed,(4.83) [41] L/h
same,"CLR (renal clearance), mean ± SD",100 mg QD fasted,5.53 ± 1.67 L/h
same,"CLR, geometric mean",100 mg QD fasted,(5.30) [30] L/h
same,"CLR (renal clearance), mean ± SD",200 mg BID fed,4.62 ± 0.862 L/h
same,"CLR, geometric mean",200 mg BID fed,(4.55) [19] L/h
same,"CLR (renal clearance), mean ± SD",300 mg BID fed,4.92 ± 0.929 L/h
same,"CLR, geometric mean",300 mg BID fed,(4.85) [19] L/h
same,accumulation,after QD dosing,2.52 fold
same,apparent volume of distribution,healthy participants,"> 1,000 L"
